# Source: PubChem (Sanford-Burnham Center for Chemical Genomics)
# Rows were chosen to be rich in hits. Some 1.5% of all compounds tested hit in one or more screens of this group.
# APJ agonist = agonists of human APJ apelin receptor; P35414; CHO-K1 APJ PathHunter beta-arrestin, luminescence; 0% DMSO wells, 100% apelin; activation, % at 20 µM; 0.11% of 330,000 active; AID 2520;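 active means activation more than six SD over the plate average, tested at 20 µM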;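 further: 0% = DMSO alone and 100% = apelin-13 at 10 nM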
#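 system = engineered CHO-K1 APJ arrestin reporter cells | input = 1000 cells per well | timing = overnight seeding, 90 min compound at 25 °C, 1 h detection | measured by = enzyme-fragment complementation luminescence | read-out = beta-arrestin recruitment to APJ as agonist activity, luminescent signal | control set = negative DMSO alone, positive Apelin-13 at 10 nM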
# CXCR6 inh = blocks human CXCR6 beta-arrestin recruitment; CHO-K1 PathHunter CXCR6 beta-arrestin, luminescence; O00574; inhibition, % at 20 µM; AID 602244; 0.36% of 360,000 active; in the data active means inhibition above about 34%, passing the limit was not always enough;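 further: antagonist mode with CXCL16 agonist at 10 nM final; 0% = 10 nM CXCL16 with DMSO and 100% = unstimulated wells without agonist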
# CCR6 antagonist = blocks CCL20-driven beta-arrestin recruitment at human CCR6; 0.49% of 340,000 active; inhibition, % at 20 µM; P51684; CHO-K1 CCR6 PathHunter beta-arrestin, luminescence, CCL20-stimulated;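 active means compounds whose inhibition of the agonist-driven luminescence signal at 20 µM reaches about 50%, limit read from the data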;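 further: cells stimulated with CCL20 at 14 nM final; plate controls were DMSO with CCL20 for no effect and DMSO without agonist for full effect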
# Target sequence (P51684 whole entry, looked up): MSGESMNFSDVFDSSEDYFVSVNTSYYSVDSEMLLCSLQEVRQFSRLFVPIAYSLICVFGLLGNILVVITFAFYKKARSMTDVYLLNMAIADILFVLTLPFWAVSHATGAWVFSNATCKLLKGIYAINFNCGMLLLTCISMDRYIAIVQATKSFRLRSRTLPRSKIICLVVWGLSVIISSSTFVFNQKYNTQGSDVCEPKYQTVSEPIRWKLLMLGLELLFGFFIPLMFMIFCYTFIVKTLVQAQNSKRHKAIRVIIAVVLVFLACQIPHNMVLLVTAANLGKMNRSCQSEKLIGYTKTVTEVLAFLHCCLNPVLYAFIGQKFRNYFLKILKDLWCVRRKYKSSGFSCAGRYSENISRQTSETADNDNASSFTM
# APJ antagonist = blocks the human apelin receptor APJ; 0.32% of 330,000 active; AID 2521; inhibition, % at 20 µM; CHO-K1 APJ beta-arrestin complementation, luminescence; P35414;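 active means inhibition above about 40% at 20 µM, limit read from the data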;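 further: cells challenged with 10 nM apelin-13 agonist together with compound; plate controls were apelin-13 plus DMSO wells for no effect and DMSO wells lacking apelin-13 for full effect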
# EBI2 antag = antagonists of human EBI2 receptor; P32249; EBI2 beta-arrestin recruitment, luminescence, 7a,25-OHC stimulated; inhibition, % at 5 µM; 0.81% of 360,000 active; in the data active means inhibition above about 38%;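 further: enzyme fragment complementation signal reports receptor beta-arrestin coupling in cells; 0% = agonist plus DMSO wells and 100% = wells without agonist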
# Active calls of the source: *; / = no result given; ! = not active in a repeat.
SMILES,APJ agonist,CXCR6 inh,CCR6 antagonist,APJ antagonist,EBI2 antag
CC(=O)Nc1ccc(NCC(=O)c2ccccc2)cc1,0,51*,28,11,-15
CCCS(=O)(=O)NC(=O)C1(C)CCN(C(=O)c2ccnc(Cl)c2)C1 (configuration not stated),/,-5,/,/,-9
CCOc1ccccc1NC(=O)C1CCCN1S(=O)(=O)c1ccc2c(c1)C(C)(C)C(=O)N2C (configuration not stated),/,1,/,/,5
Cc1ccc(S(=O)(=O)/N=C2\C=C(Nc3ccc(O)cc3)C(=O)c3ccccc32)cc1,-3,30,63*,26,-7
CCCn1nnc(NC(=S)NC(=O)Cc2ccccc2)n1,-5,26,43,25,-2
CCOC(=O)c1c(N)sc(-c2ccccc2)c1C,-5,12,59*,2,6
O=C(CSc1nnnn1-c1ccccc1)NCCCN1CCCC1=O,-5,-7,9,2,6
COC1=C(OC)C(=O)C(Sc2ccc3ccccc3c2)=CC1=O,/,72*,/,/,-1
COc1ccc(NC(=O)c2cc(=O)c3ccccc3o2)cn1,0,-9,13,10,5
CC(NC(=O)/C(C#N)=C/c1ccc([N+](=O)[O-])o1)c1ccccc1 (configuration not stated),5,50*,/,30,36
N#Cc1ccccc1Cn1cc(/C=C/[N+](=O)[O-])c2ccccc21,3,35,55*,-14,-40
CC(C)N(c1ccccc1)c1ccc(NC(=O)[C@@H]2O[C@H](CO)[C@@H](O)[C@H]2O)cc1,/,1,/,/,1
Cc1ccc(S(=O)(=O)NC2=C(N3CCN(c4ccccc4F)CC3)C(=O)c3ccccc3C2=O)cc1,-2,24,37,-45,-15
C[C@H]1CCC(=O)N([C@H](CSc2ccc(Br)cc2)Cc2ccccc2)CC1,-4,37,33,16,25
COc1ccc(/C=C/C2=NNC(=O)CC2)cc1,-2,3,77*,-31,4
O=C(C1CCCCC1)N1C[C@@H](O)[C@H](n2cc(-c3ccc(F)cc3)nn2)C[C@@H]1c1ccc(Cl)cc1,/,4,/,/,17
CC1=C(C(=O)N(C)C)CC(CC(=O)NC2CCCCC2)C(=O)N1Cc1ccc(F)cc1 (configuration not stated),/,-2,/,/,-2
COc1ccc(NC(=S)NC(NC(=O)c2ccc(Cl)cc2Cl)C(Cl)(Cl)Cl)c([N+](=O)[O-])c1 (configuration not stated),-5,33*,36,10,7
COc1ccccc1NC(=O)COc1ccc(/C=N/NC(=O)CSCc2cc(C)cc(C)c2)cc1,-4,-6,7,11,10
Cn1cnc([N+](=O)[O-])c1S(=O)(=O)Oc1ccc(Cl)cc1,/,52*,60*,/,14
COc1ccc(CNC(=O)CCc2c(C)nc3cc(-c4ccccc4OC)nn3c2C)cc1,-4,1,-1,12,10
O=C(N/N=C/c1cccc2nccnc12)c1ccccc1O,-10,40,66*,34,-6
CN1/C(=C/C=C/c2n(C)c3cc([N+](=O)[O-])c([N+](=O)[O-])cc3[n+]2C)C(C)(C)c2ccccc21,/,48*,/,/,4
CC(C)(C)NC(=O)C1C(c2ccc(C(F)(F)F)cc2)=Nc2ccccc2N1C(=O)c1cccc(C(F)(F)F)c1 (configuration not stated),/,/,/,/,-1
COc1cc(/C=N/NC(=O)C(Cc2c[nH]c3ccccc23)NC(=O)OCC(C)C)cc([N+](=O)[O-])c1O (configuration not stated),-3,14,32,44*,2
SMILES,APJ agonist,CXCR6 inh,CCR6 antagonist,APJ antagonist,EBI2 antag
COCCN(Cc1ccc(C)cc1)C(=O)[C@H]1O[C@@H](n2ccc(=O)[nH]c2=O)[C@H](O)[C@@H]1O,/,5,/,/,-2
C#CCN(C[C@@H]1[C@@H](OC(=O)NCc2ccccc2F)[C@@H](OC(=O)NCc2ccccc2F)Cn2c(=O)ccc(=O)n21)S(=O)(=O)c1ccc(C)cc1,/,-1,/,/,55*
CC(C)(Oc1ccc(F)cc1)C(=O)OCC(=O)c1ccc(S(C)(=O)=O)cc1,-12,37,52*,3,7
CC1=C(C)/C(=N\OS(=O)(=O)c2ccc(C)cc2)C=CC1=O,/,55*,76*,/,7
C=CCn1nc([N+](=O)[O-])nc1Sc1cccc2cccnc12,-3,47*,64*,27,36
Cc1nn(-c2ccccc2)c(N)c1-c1ccccc1,-1,-1,5,8,-1
COc1cccc(CN2CCN(C(=O)[C@H]3O[C@@H](n4cnc5c(N)ncnc54)[C@H](O)[C@@H]3O)CC2=O)c1,/,0,/,/,0
CC1=C(C(=O)N2CCCCCC2)CC(CC(=O)NCCCCc2ccccc2)C(=O)N1CCC1=CCCCC1 (configuration not stated),/,16,/,/,36
O=c1cc(CN2CCN(C/C=C/c3ccccc3)CC2)c2cc(O)c(-c3ccccc3)cc2o1,-1,1,0,-11,-5
Cc1ccc(S(=O)(=O)Nc2cccc3ncccc23)s1,-18,63*,96*,91*,73*
CCOc1ccccc1N1CCN(C(=O)c2cc(C)oc2C)CC1,-4,1,4,9,7
Cc1c(N/N=C(\C#N)C(=O)c2ccc(Cl)cc2)c(=O)n(-c2ccccc2)n1C,/,77*,81*,/,14
CN(c1ccccc1)S(=O)(=O)c1ccc(NC(=O)CC(=O)c2ccccc2)cc1,/,6,31,/,6
Cc1ccc(CN2C(=O)C(Cc3ccccc3)Nc3ncnc(N4CCCCC4)c32)cc1 (configuration not stated),-4,41*!,51*,39,12
O=C(C[C@@H]1C[C@H]2c3cc(NC(=O)C4CCC4)ccc3O[C@H]2[C@@H](CO)O1)NCc1ccc(-c2ccccc2)cc1,/,0,/,/,-1
O=C(c1ccc(Cl)cc1)N1CCC(C(=O)N2CCN(c3ncccn3)CC2)CC1,-5,-1,-5,10,48*
CCCc1nc2c3ccccc3ccn2c1Cc1ccc(OC)cc1C,/,7,/,/,4
Cc1ccc(NC(=O)Nc2nnc(Cc3ccc([N+](=O)[O-])cc3)s2)cc1,3,-1,62*,-14,-10
COc1cc(F)ccc1-c1csc(C(O)(c2ccccc2)C(F)(F)F)n1 (configuration not stated),/,-3,/,/,24
Cc1ccccc1Cn1c(=O)n(-c2ccccc2)c(=O)c2ccc(C(=O)NCc3ccco3)cc21,-6,6,/,6,0
COc1cc(/C=N/N=C2/C(=O)Nc3ccccc32)ccc1O,-3,14,56*,29,-27
Cc1ccc(C)c(S(=O)(=O)N2CCN(C(=O)c3cnccn3)CC2)c1,-2,4,-3,13,4
CCCS(=O)(=O)NC(=O)C1(C)CCCN(C(=O)c2c(-c3ccccc3)noc2C)C1 (configuration not stated),/,-4,/,/,-3
Cc1ccsc1C=Nc1ccc(O)cc1,-1,-6,8,-14,45*
O=C(/C=C/c1ccncc1)c1ccc(NC(=O)c2ccccc2F)cc1,/,40,69*,/,14
CNc1cncc(-c2cccc(C(=O)NCCN(C)C)c2)n1,/,5,/,/,-11
COc1ccc(-c2cc3nc(-c4ccccc4)cc(N4CCN(C(=O)c5ccccc5)CC4)n3n2)cc1,/,2,/,/,38
